Results published in publication PMC4332700 (RSC advances, 2015).

Experiments:
α-synuclein = assay: Inhibition of HFIP-induced α-syn amyloid formation; type: biochemical; conditions: for %-Inhib. of HFIP-induced α-syn amyloid formation: converted from the %-of-control ThT and CD values; for Formation of off-path (non-amyloid) precipitates in the inhibition assays: 2 vol-% HFIP assay, EGCG at 2:1 molar ratio
Summary of the method: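 α-Syn (85 ± 5 μM; pH 6.6, 50 mM potassium phosphate, 50 mM NaCl) stirred at 37 ± 3 °C with test compound (1–4 molar equiv), then HFIP to 2 vol% after 4 h. Aliquots diluted to 4.5 μM α-syn every 2–6 h for CD, inhibitor-matched blank, [θ]218 and Δ[θ]196 read. At 16–18 h, ThT added (8-fold excess) and emission read. Values as %-of-uninhibited-control, converted to %-inhibition; mean of ≥2 experiments.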

α-syn [1] = assay: CD and visual inspection of EGCG/α-syn mixtures; type: biochemical; conditions: 100 µM α-syn, 1:1 α-syn:EGCG, 1.5 vol-% HFIP; β-sheet signature at 24 hours
α-syn [2] = assay: 15N-HSQC titration binding studies with 15N-labeled α-syn; conditions: for Binding locus on α-syn from titration shifts in 15N HSQC spectra: 200 or 400 µM α-syn, no added HFIP, 293 or 303 K
α-syn [3] = conditions: on going from 1:1 to 5:1 EGCG/α-syn, published spectra; cited from earlier work
[4] = NMR determination of folded state population of peptides; type: physicochemical; conditions: 300K; for Folded state population (χF): based on NMR data
α-syn [5] = conditions: cited from earlier work

Molecule | %-Inhib. of HFIP-induced α-syn amyloid formation (α-synuclein; 2 molar equiv. inhibitor) | Binding locus on α-syn from titration shifts in 15N HSQC spectra (α-syn [2]) | %-Inhib. of HFIP-induced α-syn amyloid formation (α-synuclein; 1 molar equiv. inhibitor) | other results
O=C(O[C@@H]1Cc2c(O)cc(O)cc2O[C@@H]1c1cc(O)c(O)c(O)c1)c1cc(O)c(O)c(O)c1 [EGCG, (−)-Epi-gallocatechin-3-gallate, reference compound] | ~ 65% | shifts at C-terminal sites | – | Time the random coil CD signature remained after HFIP addition (α-syn [1]): 8 h; Upfield shifts Δδ(1H) of α-syn HSQC peaks (α-syn [2]; 200 µM α-syn, 50 mM phosphate, pH 6.5, 303K, 5 molar equivalents of EGCG): 0.007 – 0.010 ppm; Upfield 1H shift for most α-syn HSQC peaks (α-syn [3]): 0.04 ppm
(Ac-YTTVCIRKYTG)2 (disulfide) [AcY-VCI-YTG] | ~ 70% | – | – | Folded state population (χF) [4]: 0.84
(RWTTHCHRKWE)2 (disulfide) [RW-HCH-WE] | ≥ 75% | very large shifts were observed at C-terminal sites | ~ 65% | Formation of off-path (non-amyloid) precipitates in the inhibition assays (α-synuclein): co-precipitates; β-sheet population [4]: 94%; Folded state population (χF) [4]: 0.94±0.02
(RYTTHCHRKYE)2 (disulfide) [RY-HCH-YE] | ~ 70% | – | – | β-sheet population [4]: 28%; Folded state population (χF) [4]: 0.28±0.13
(RYTTVCIRKYE)2 (disulfide) [RY-VCI-YE] | ~ 80% | – | ~ 50% | –
GKWITVS-IpPK-KLTVWIp [cp-WW2] | ~ 65% | isolated to the C-terminus | ~ 35% | –
KCLTVW-IpGK-WITVCA (disulfide) [WW2-DS] | ~ 50% | – | < 30% | –
KKLTVW-IpGK-WITVSA [WW2] | ~ 75% | M116-E137 sequence segment | ~ 50% | –
RAVTW-NPATGK-WITVWE [RAVWW] | ~ 60% | – | – | Formation of off-path (non-amyloid) precipitates in the inhibition assays (α-synuclein): did not produce off-path precipitates
RGAVVTGR-NH2 [reference compound] | < 25% | – | – | Inhibitory activity on α-syn amyloid formation (in words) (α-synuclein; 4 molar equivalents of the peptide, single experiment): absence of inhibitory activity; Inhibition of α-syn amyloid fibril formation (α-syn [5]; 2:1, 1:1 and 1:2 (peptide:α-syn) molar ratios): completely inhibit
RWEKRW-DRGSGR-WFYFND [mWWhp] | ~ 50% | – | – | Formation of off-path (non-amyloid) precipitates in the inhibition assays (α-synuclein): did not produce off-path precipitates
RWFYFN-DRGSGK-WEKRWD [cp-mWWhp] | < 20% | – | – | –
VAQKT-(N-Me)V | – | – | – | Inhibition of α-syn fibril formation (α-syn [5]; N-methylation of sites in residues 71–82): effective inhibitor
cyclo-(K-KLTVW-IpGK-WITVS-IpP) (head to tail) [cyclo-WW2] | > 90% | Q109/E137-span | ~ 75% | Inhibitory activity on α-syn β-structure / amyloid formation (in words) (α-synuclein; 2:1 peptide to α-syn ratio, 2 vol-% HFIP): complete inhibition
